In the library only some 2.5% were active in any assay of this set; here they are far more common.
TDP2 absorb: blocks human TDP2 phosphodiesterase activity. O95551. recombinant TDP2, T5PNP hydrolysis, p-nitrophenol absorbance 415 nm. inhibition, % at 12.8 µM. 370,000 tested, 0.34% active;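 active means inhibition above the mean of all tested compounds plus 3 SD, set per campaign, cut at about 25% in these data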;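 further: 0% = DMSO with enzyme and 100% = buffer with substrate but no TDP2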
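Read-out basis: percent inhibition. System: recombinant human TDP2. Buffer or medium: Mg2+-containing Tris-HCl buffer, pH 7.5. Repeats: single replicate. Timing: reaction 2 h, 37 °C. Benchmarks: high control without enzyme, low control DMSO plus TDP2. Probe or stimulus: 5 mM T5PNP. Doses: 12.8 µM only. Measured by: epi absorbance of p-nitrophenol freed from T5PNP by hydrolysis.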
eLon inh: inhibitors of E. coli Lon protease | P0A9M0 | purified E. coli Lon protease, fluorescence polarization | inhibition, % at 7.94 µM | 360,000 tested, 0.42% active | AID 602123; in the data active means inhibition above about 13%, passing the limit was not always enough;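 further: 0% = enzyme with probe and DMSO and 100% = no enzyme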
PAD4 inh: PAD4 (human) enzyme inhibition | recombinant PAD4, RCA probe fluorescence polarization | inhibition, % at 6.36 µM | Q9UM07 | 330,000 tested, 0.41% active;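 active means percent inhibition above a cutoff equal to the mean of all tested compounds plus 3 SD, cut at about 15% in these data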;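 further: 0% = PAD4 with RCA probe and DMSO and 100% = probe without PAD4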
Target sequence (Q9UM07 whole entry, looked up): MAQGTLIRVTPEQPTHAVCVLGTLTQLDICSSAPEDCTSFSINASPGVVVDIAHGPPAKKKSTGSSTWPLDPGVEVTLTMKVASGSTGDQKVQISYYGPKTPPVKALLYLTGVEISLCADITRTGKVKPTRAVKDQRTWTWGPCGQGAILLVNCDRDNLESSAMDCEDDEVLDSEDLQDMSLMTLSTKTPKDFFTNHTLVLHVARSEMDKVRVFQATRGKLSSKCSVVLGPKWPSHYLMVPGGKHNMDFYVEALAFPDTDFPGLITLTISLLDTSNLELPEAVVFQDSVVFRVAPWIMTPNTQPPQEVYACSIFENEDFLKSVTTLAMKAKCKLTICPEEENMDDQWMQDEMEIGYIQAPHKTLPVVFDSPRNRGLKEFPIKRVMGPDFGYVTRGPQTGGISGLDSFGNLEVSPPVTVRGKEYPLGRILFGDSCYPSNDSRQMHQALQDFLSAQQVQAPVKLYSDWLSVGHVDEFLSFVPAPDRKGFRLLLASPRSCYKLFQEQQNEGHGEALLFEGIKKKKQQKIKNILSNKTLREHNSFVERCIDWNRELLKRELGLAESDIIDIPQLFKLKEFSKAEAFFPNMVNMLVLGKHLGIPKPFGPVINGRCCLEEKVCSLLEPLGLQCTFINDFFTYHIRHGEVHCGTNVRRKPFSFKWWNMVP
GSTO1 counter: GSTO1 inhibition, counter-screen for RBBP9 inhibitors; recombinant GSTO1, activity-based probe fluorescence polarization; inhibition, % at 5.96 µM; 300,000 tested, 1.1% active;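 active means inhibition above the campaign mean inhibition plus 3 SD, cut at about 35% in these data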;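 further: 0% = GSTO1-1 with DMSO and 100% = wells lacking GSTO1-1 enzyme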
PRMT1 FP inh: blocks human protein arginine methyltransferase 1; AID 652257; inhibition, % at 2.79 µM; 370,000 tested, 1.3% active; Q99873; recombinant PRMT1, activity-based probe fluorescence polarization;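 active means inhibition above about 21% made by adding two undisclosed values, limit read from the data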
PRMT1 confirm: PRMT1 (human) inhibition, FP confirmation; recombinant His-PRMT1, activity-based probe fluorescence polarization; shares compounds with PRMT1 FP inh; AID 687036; 3,300 tested, 42% active; inhibition, % at 2.79 µM;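 active means mean inhibition across replicates above the hit cutoff derived for the earlier primary screen, cut at about 22% in these data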
Numbers without * were called inactive; x = not tested or not shown.

SMILES | TDP2 absorb | eLon inh | PAD4 inh | GSTO1 counter | PRMT1 FP inh | PRMT1 confirm
O=C(CC1CCCC1)N1CCN(S(=O)(=O)c2ccc(F)cc2)CC1 | 6 | -8 | 0 | x | -2 | x
Cc1ccc(NC(=O)C2=NNC(=O)CC2)cc1S(=O)(=O)Nc1ccc(SC(F)F)cc1 | -4 | -18 | 5 | x | 27* | 20
CCCCN=Cc1c(C)[nH]n(-c2ccccc2)c1=S | -8 | 0 | -7 | 15 | 26* | 3
CCSc1nnc(NC(=O)CSc2sc3c(O)cc(=O)[nH]c3c2C#N)s1 | -1 | -14 | -4 | 21 | 27* | 10
Brc1ccc(C2=CSC3=NCCN23)cc1 | -12 | 6 | 0 | 8 | 30* | 12
CCCCCCC(=O)N(O)C1CC(=O)N(c2ccc(Cl)cc2)C1=O (centres undefined) | -5 | 6 | -3 | -7 | 51* | 84*
O=C(O)c1ccccc1NS(=O)(=O)c1ccc(N/N=C/c2cccc(O)c2O)c([N+](=O)[O-])c1 | 5 | 7 | x | x | 35* | 29*
O=C(NC1CCCCN(Cc2ccc(Cl)cc2)C1=O)c1cccc(F)c1 (centres undefined) | -10 | x | x | x | 6 | x
O=C(CSc1ccccn1)N1CCN(c2cccc(Cl)c2)CC1 | -6 | -4 | -1 | -5 | 47* | 53*
COc1ccc(-c2nc(CSCC(=O)NC3CCCc4ccccc43)c(C)o2)cc1 (centres undefined) | -5 | 3 | -5 | -4 | 29* | 26*
C=CCCC(=O)N1C[C@H]2CCN(C)[C@H]2C[C@H]1c1ccccc1Br | -3 | x | x | x | -2 | x
Cc1ccc(NC(=O)C2CCN(S(=O)(=O)c3ccc(F)cc3)CC2)cc1 | 0 | 3 | 1 | 2 | -2 | x
O=C1N(Cc2ccccc2)CC2(Br)COCOC12O (centres undefined) | 13 | 5 | x | x | 90* | 91*
CCOC(=O)CC[C@@H]1CC[C@]2(CCCN(C(=O)c3cccnc3)C2)O1 | 8 | x | x | x | 0 | x
NC1=NC(=O)CC(C(=O)NCc2ccccc2)S1 (centres undefined) | 1 | 2 | 0 | -2 | 36* | 10
Nc1nc(O)c(Sc2ccccc2[N+](=O)[O-])c(=O)[nH]1 | -14 | -4 | 0 | 8 | 8 | x
O=C(O)CC(C(=O)O)N1C(=O)/C(=C/c2ccc(-c3nc4ccccc4s3)o2)SC1=S (centres undefined) | 13 | 0 | 4 | 26 | 55* | -15
O=C(CNC1CCCCCC1)Nc1ccc(N2CCCC2)cc1 | x | x | 2 | 6 | x | x
CCN(CC(=O)NCc1cccs1)CC(=O)Nc1cccc(S(N)(=O)=O)c1 | 4 | -1 | -5 | x | 44* | -3
O=C(C1CCCN(C2CC(=O)N(c3ccc(Cl)cc3)C2=O)C1)N1CCCC1 (centres undefined) | -3 | -3 | x | x | 30* | 3
COc1ccc(NC(=O)CSc2c3c(nc4ccccc24)CCCC3)c(OC)c1 | -22 | 0 | 11 | -8 | 26* | 26*
O=C1C(Cl)=C(NCCc2ccccc2)C(=O)c2ccccc21 | 19 | -4 | x | x | 66* | 96*
CCC(=O)/C=C1/Sc2ccccc2N1CC | 2 | -5 | -6 | 9 | 29* | 27*
CN1c2ccccc2C(C)(C)C12C=Cc1cc(O)ccc1O2 (centres undefined) | 0 | -30 | -67 | 4 | 9 | x
Cc1cccc(CS(=O)(=O)c2ncc(Cl)c(C(=O)Nc3c(C)cccc3C)n2)c1 | -2 | 4 | -1 | -3 | 25* | 12
SMILES | TDP2 absorb | eLon inh | PAD4 inh | GSTO1 counter | PRMT1 FP inh | PRMT1 confirm
COc1cccc(C2=CC(=O)CC(c3ccco3)C2)c1 (centres undefined) | -6 | -9 | 0 | 3 | 31* | 3
CCCCN1C(=O)N2Cc3ccc(C)cc3C2CS1(=O)=O (centres undefined) | -6 | x | x | x | -1 | x
COC(=O)c1ccccc1SC1CC(=O)N(c2ccccc2)C1=O (centres undefined) | 1 | -7 | 6 | 9 | 38* | 19
CC(=Nc1ccccc1)C1=C(O)COC1=O | 1 | -5 | -9 | 11 | 1 | x
COc1ccc(NC(=S)Nc2ccccc2)cc1 | 3 | -8 | 0 | 3 | -4 | x
CC(CC(=O)O)CC(=O)Nc1ccc(Br)cc1 (centres undefined) | -5 | 11 | 0 | 10 | -1 | x
COc1cc(-c2nc(=S)[nH][nH]2)cc(OC)c1OC | 5 | 5 | 5 | 1 | 34* | 13
CCCC[n+]1c(C)sc2ccc(C)cc21 | -11 | 1 | -6 | 5 | 42* | 18
COc1ccc(Br)cc1C1Nc2cccc3cccc(c23)N1 | -15 | -3 | -9 | 4 | 2 | x
CCNC(=O)N(C)[C@H]1C[C@H]2c3[nH]c4c(-c5cccc(C)c5)cccc4c3CCN2C[C@H]1[C@H](C)O | -2 | x | x | x | 2 | x
C(=C\c1ccco1)/c1ccc2ccccc2n1 | -18 | 24 | -3 | 12 | 38* | 12
COc1cc(/C=C2\SC(=S)N(C(C(=O)O)c3ccccc3)C2=O)ccc1O (centres undefined) | 1 | -117 | -43 | -177 | 17 | x
O=S(=O)(O)c1cc(Cl)cc(N=Nc2ccc(O)cc2O)c1O | 13 | 122 | x | x | 86* | 65*
COc1ccc2cc3c(N)c(C(=O)N4CCCC4)sc3nc2c1 | -3 | x | -2 | 6 | 41* | 0
COc1cc(C2C(C(=O)OC(C)C)=C(C)Nc3[nH]c(=O)[nH]c(=O)c32)ccc1O (centres undefined) | 5 | -3 | -1 | 5 | 0 | x
COc1ccc(C2CC(=O)N3CN(Cc4ccco4)CSC3=C2C#N)cc1 (centres undefined) | 3 | -10 | -2 | 15 | 20 | x
N#Cc1c(Cl)nsc1NN | 10 | -7 | -2 | 8 | 40* | 7
COC(=O)c1ccc(-n2c(C)ccc2-c2ccccc2)cc1 | 0 | 0 | -3 | -9 | 26* | 8
Cc1c(N2C(=O)c3ccc(Br)cc3C2=O)c(=O)n(-c2ccccc2)n1C | -6 | 2 | -5 | -2 | 0 | x
CCOC(=O)[C@]12CCCCC/C=C\1N(Cc1ccc(OC)cc1)C(=O)[C@H]2CC(=O)NCc1ccc(OC)c(OC)c1 | 8 | x | x | x | 4 | x
COc1ccccc1NC(=O)CSc1nccc(-c2ccco2)n1 | -16 | -18 | -2 | x | 32* | 7
CN1C(=O)CCC2(c3ccccc3)CC=C(O)C=C12 (centres undefined) | -8 | 0 | x | x | 1 | x
CC(C)C[C@H]1COc2cccc(N3CCCC3)c2S(=O)(=O)N1C | 5 | x | x | x | 4 | x
